Twelve molecules from PubChem BioAssay can be followed below.

The source made the active and inactive calls.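 The calls were made as follows, unless noted: active = fluorescence slope higher than the sample average by over 3 SD (cut at about -0.22 in these data, passing the limit was not always enough); inactive = the rest.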

Experiment [1] is described as follows: inhibitors of TNFa-induced NFkB p65 translocation, primary screen, imaging, HUVEC, MLSMR starter and 10KST1 sets (AID 438;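 active = inhibition above 20% together with a positive visual image hit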;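 also: compound added about 3h40 before a 20 min TNFalpha stimulation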;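 as to inhibition: signal is the nuclear over cytoplasmic p65 intensity ratio per well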). The settings on record: HUVEC TNFa-induced p65 nuclear translocation; cell count: measured here: nuclei count (cytotoxicity indicator), at 2.08 µM; inhibition: at 2 µM, stronger effect = higher value, 0% TNFa-plus-vehicle, 100% no-TNFa wells.
Experiment [2] in a line: inhibitors of E-selectin induction by TNFa, primary screen, imaging, HUVEC, immunofluorescence, MLSMR starter and 10KST1 sets (AID 487;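 active = visually confirmed hit in the image check and inhibition above 20%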;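 as to inhibition: signal is fraction of cell area covered by stained E-selectin grains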;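 as to nuclei count: 100% = median nuclei count of all wells on the same plate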). To be noted: HUVEC TNFalpha-induced E-selectin immunofluorescence imaging, at 2 µM; inhibition: stronger effect = higher value; nuclei count: measured here: cell number, toxicity.
The nature of experiment [3]: DUSP6 inhibitors restoring Erk phosphorylation by chemical complementation, primary imaging in DUSP6-transfected HeLa (AID 609;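 active = compounds giving at least 50% inhibition in the cell-based MKP-3 phosphatase rescue imaging test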;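 as to inhibition: phospho-Erk level distribution per well compared with pooled transfected vehicle control wells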). The settings on record: HeLa MKP-3 transfected, phospho-Erk imaging KS statistic, at 10 µM, cells stimulated with TPA for 15 min.
Experiment [4] deals with Dual specificity protein phosphatase 6 (Homo sapiens) (UniProt Q16828). The experiment is described as above. To be noted: HeLa MKP-3 transfected, phospho-Erk imaging KS statistic; at 10 µM; stronger effect = higher value; cells stimulated with TPA for 15 min.
Experiment [5] has as its target Voltage-gated potassium channel subunit beta-2 (Rattus norvegicus) (UniProt P62483). The experiment is described as follows: KvBeta enzyme negative modulators, primary screen, biochemical, NADPH fluorescence (AID 622).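 Also: slope of raw intensity against log time taken from 70 to 1610 s.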 To be noted: recombinant KvBeta, 4-cyanobenzaldehyde reduction, at 10 µM, stronger effect = higher value.
Experiment [6] has the same target. The experiment is described as follows: KvBeta positive modulators, primary screen, biochemical, NADPH fluorescence (AID 623;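 active = NADPH fluorescence slope more negative than the mean of all samples by about 3 SD, 99.7% confidence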;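 also: fluorescence intensity change per second fitted from 20 to 320 s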). To be noted: Recombinant KvBeta, NADPH fluorescence decrease slope, 10 min; at 10 µM; stronger effect = lower value.
Experiment [7] has as its target Alpha-2C adrenergic receptor (Homo sapiens) (UniProt P18825). The experiment is described as follows: modulators of alpha2C/GIRK thallium flux, primary screen, cell-based, HEK293 alpha2C/GIRK1/2 (AID 624;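 active = fluorescence slope after compound addition differing from the mean of all screened samples at 99.7% confidence, in either direction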;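 also: slope of fluorescence ratio to pre-addition baseline per second over 15 to 24 s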). The settings on record: thallium flux BTC fluorescence, at 10 µM, actives lie on both sides.
Experiment [8] can be described thus: inhibitors of larval lipid processing in zebrafish, primary screen, whole organism, PED6 fluorescence, gall bladder and intestine (AID 686;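 active = a full or partial loss of lipid-probe fluorescence in the fish gall bladder, intestine or both, judged by eye; inactive = no fluorescence loss, or compound toxic to the fish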;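 also: larvae 5 to 7 days old with five fish per well; signal comes from phospholipase A2 cleavage of quenched PED6 carried via bile; overnight exposure to compound and PED6 before scoring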). The settings on record: Zebrafish larvae PED6 lipid processing, fluorescence scoring; screened at 20 µM (by protocol). A digest of the protocol:
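system = live zebrafish larvae aged 5-7 days, whole organism | probe or stimulus = ingested quenched lipid PED6 at 100 nM | doses = 20 µM single dose | timing = overnight exposure | detection = fluorescence microscopy with visual scoring of gall bladder and intestine | read-out = visual per-well fluorescence inhibition score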

Experiment [9] can be described thus: inhibitors of Chlamydomonas gravitaxis, primary screen, whole organism, Chlamydomonas reinhardtii, WT vs cilia-less mutant, absorbance, 96-well (AID 463189;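 active = inhibition at or above 50% relative to wild type and mutant plate controls; inactive = inhibition below 50%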;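 also: 0% = wild type cc124 cells in DMSO and 100% = ciliumless bld1 mutant cells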). To be noted: OD600 absorbance, 2 days, at 10 µM, stronger effect = higher value.
Where [10] appears, read: measured here: cell density z-score.
Setting [11] is: measured here: nuclear c-Myc green intensity z-score.
Where [12] appears, read: measured here: nuclear pErk red intensity z-score, stronger effect = higher value.

Broadly, the inhibition is the drop in the measured response relative to a control, in per cent.

Voltage-gated potassium channel subunit beta-2 (Rattus norvegicus), sequence (P62483 whole entry, looked up): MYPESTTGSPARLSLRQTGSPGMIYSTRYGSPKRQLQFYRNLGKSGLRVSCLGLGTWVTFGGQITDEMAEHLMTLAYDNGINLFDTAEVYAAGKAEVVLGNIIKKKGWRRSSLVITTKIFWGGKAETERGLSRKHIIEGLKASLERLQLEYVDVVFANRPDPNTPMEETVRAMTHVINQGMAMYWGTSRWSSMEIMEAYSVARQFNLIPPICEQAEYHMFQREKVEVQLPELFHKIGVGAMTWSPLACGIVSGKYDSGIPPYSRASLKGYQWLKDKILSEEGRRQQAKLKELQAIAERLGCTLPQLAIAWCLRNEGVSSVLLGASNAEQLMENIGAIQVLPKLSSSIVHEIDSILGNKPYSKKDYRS
Dual specificity protein phosphatase 6 (Homo sapiens), sequence (Q16828 whole entry, looked up): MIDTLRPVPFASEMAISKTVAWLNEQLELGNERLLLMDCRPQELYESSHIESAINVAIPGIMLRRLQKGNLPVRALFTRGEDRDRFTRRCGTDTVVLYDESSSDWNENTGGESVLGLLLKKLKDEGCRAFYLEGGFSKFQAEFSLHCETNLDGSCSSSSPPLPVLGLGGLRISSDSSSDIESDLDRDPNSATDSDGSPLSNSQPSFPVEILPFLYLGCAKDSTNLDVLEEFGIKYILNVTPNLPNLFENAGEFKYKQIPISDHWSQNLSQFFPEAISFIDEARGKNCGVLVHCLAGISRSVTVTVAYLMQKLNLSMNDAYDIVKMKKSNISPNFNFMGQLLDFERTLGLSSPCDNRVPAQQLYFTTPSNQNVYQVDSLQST
Alpha-2C adrenergic receptor (Homo sapiens), sequence (P18825 whole entry, looked up): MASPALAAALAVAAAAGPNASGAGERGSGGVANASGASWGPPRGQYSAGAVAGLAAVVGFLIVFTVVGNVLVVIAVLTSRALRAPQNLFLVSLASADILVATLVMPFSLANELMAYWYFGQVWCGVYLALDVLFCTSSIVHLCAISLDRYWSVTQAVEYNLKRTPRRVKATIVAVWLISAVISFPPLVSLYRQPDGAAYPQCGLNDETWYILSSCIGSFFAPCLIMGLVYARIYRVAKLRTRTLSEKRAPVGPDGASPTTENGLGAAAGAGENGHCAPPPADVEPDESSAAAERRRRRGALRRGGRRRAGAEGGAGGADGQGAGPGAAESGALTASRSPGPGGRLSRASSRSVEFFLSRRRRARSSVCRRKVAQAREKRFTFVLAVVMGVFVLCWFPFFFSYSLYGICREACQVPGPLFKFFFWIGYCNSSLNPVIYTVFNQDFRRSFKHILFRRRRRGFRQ

`CC1(C)Cc2c(sc3nc4n(c(=O)c23)CCC4)CO1`: the cell count in [1] came out at 700. Further, the inhibition in experiment [1] was -9.4% (inactive); in [2], 43.7% (inactive); in experiment [4], 2.71% (inactive); in experiment [9], -8.7% (inactive). In addition, the nuclei count in [2] turned out to be 159%. The figures for the z-score in experiment [3] (setting [10]), in experiment [3] (setting [11]) and in [3] (setting [12]) were -1.3, 1.46 and 1.2, respectively. Moreover, the fluorescence slope in experiment [5] was -0.377 (inactive). Moreover, the NADPH fluorescence slope in experiment [6] was -6e-05 (inactive). The slope in experiment [7] was 0.00549 (inactive). For the same molecule, the outcome in experiment [8] was inactive.
With `Cc1c([C@H]2[C@@H](CC#N)C2(C)C)c2ccccc2n1C`, in [1], the cell count was 637. Also, the inhibition was -3.8% (inactive) in experiment [1], -51.3% (inactive) in [2], -6.48% (inactive) in experiment [4] and 11.5% (inactive) in experiment [9]. For the same molecule, in experiment [2], the nuclei count came out at 153%. Besides, the values for the z-score in experiment [3] (setting [10]), in experiment [3] (setting [11]) and in experiment [3] (setting [12]) were -0.588, 0.872 and 0.83, respectively. The fluorescence slope in [5] is -0.536 (inactive). In [6], the NADPH fluorescence slope is -9.2e-05 (inactive). The slope in experiment [7] was 0.00537 (inactive). The call in experiment [8] was inactive.
As for `O=S(=O)(c1ccccc1)N1CCC(N2CCN(c3ccccc3)CC2)CC1`, in experiment [1], the cell count is 454. Moreover, the inhibition was -26.3% (inactive) in experiment [1], -98.2% (inactive) in experiment [2], -3.95% (inactive) in experiment [4] and 1.95% (inactive) in experiment [9]. This molecule also came in with a nuclei count in experiment [2] of 140%. Further, the values for the z-score in experiment [3] (setting [10]), in experiment [3] (setting [11]) and in experiment [3] (setting [12]) were -1.37, -0.201 and -1.07, respectively. In experiment [5], the fluorescence slope was -0.326 (inactive). Moreover, in experiment [6], the NADPH fluorescence slope is 1.7e-05 (inactive). Further, the slope in experiment [7] is 0.006 (inactive). Besides, in [8], the outcome was inactive.
On to `CCc1ccc(NC(=O)CSC2=C(C#N)C(c3ccco3)C3=C(CCCC3=O)N2)cc1` (stereo unspecified), for which, in experiment [1], the cell count was 461. Moreover, the inhibition was -1.3% (inactive) in experiment [1], -13.8% (inactive) in experiment [2], 5.57% (inactive) in [4] and -1.64% (inactive) in experiment [9]. This molecule also showed a nuclei count in [2] of 117%. The z-score in experiment [3] (setting [10]) was -0.838; in [3] (setting [11]), 1.11; in [3] (setting [12]), 0.462. In experiment [5], the fluorescence slope was -0.501 (inactive). Also, the NADPH fluorescence slope in experiment [6] is -8.3e-05 (inactive). Besides, in [7], the slope was 0.00507 (inactive). Besides, in experiment [8], the molecule was classed as inactive.
In the case of `COc1ccc(C2CC(C(F)(F)F)n3ncc(C(=O)NCC4CCCO4)c3N2)cc1OC` (stereo unspecified), the cell count in [1] stood at 536. Also, the inhibition in experiment [1] is -1.8% (inactive); in [2], 12.3% (inactive); in experiment [4] it was 3.66% (inactive); in experiment [9], -9.44% (inactive). In [2], this molecule came in with a nuclei count of 132%. In addition, the z-score was -0.241 in experiment [3] (setting [10]), -1.11 in experiment [3] (setting [11]) and 1.35 in experiment [3] (setting [12]). The fluorescence slope in [5] is -0.51 (inactive). For the same molecule, the NADPH fluorescence slope in [6] is -6.1e-05 (inactive). Moreover, the slope in experiment [7] was 0.00469 (inactive). Also, the call in experiment [8] was inactive.
On to `COC(=O)c1cc(OC)c(OC)cc1N`, for which the cell count in experiment [1] is 358. Also, the inhibition in experiment [1] is -11.5% (inactive); in experiment [2] it was 9.3% (inactive); in experiment [4], -12.3% (inactive); in experiment [9] it was -2.54% (inactive). In addition, the nuclei count in [2] was 135%. The z-score in experiment [3] (setting [10]) came out at 0.282; in experiment [3] (setting [11]), 0.254; in [3] (setting [12]) it was 0.0446. Moreover, in experiment [5], the fluorescence slope was -0.385 (inactive). Further, the NADPH fluorescence slope in [6] was -0.000132 (inactive). The slope in [7] is 0.00592 (inactive). The call in experiment [8] was inactive.
As to `Cc1ccc(S(=O)(=O)N2CCC(N3CCCCCC3)CC2)cc1`, the cell count in experiment [1] was 449. For the same molecule, the inhibition in [1] was -31.4% (inactive); in [2] it was -231% (inactive); in experiment [4] it was 1.04% (inactive); in experiment [9] it was 116% (active). The molecule also registered a nuclei count in [2] of 163%. For the same molecule, the z-score in experiment [3] (setting [10]) is 0.833; in [3] (setting [11]), -1.65; in experiment [3] (setting [12]), 0.596. Besides, the fluorescence slope in experiment [5] is -0.29 (inactive). In [6], the NADPH fluorescence slope is -8.7e-06 (inactive). The slope in experiment [7] is 0.0051 (inactive). Also, in [8], the outcome was inactive.
For `Cc1ccc(S(=O)(=O)N2CCN(c3nc(C)c4c(c3C#N)CC(C)(C)OC4)CC2)cc1`, the cell count in experiment [1] was determined as 645. Further, the inhibition in [1] is -13.9% (inactive); in [2] it was 9.7% (inactive); in experiment [4], 22.7% (inactive); in experiment [9] it was 110% (active). This molecule also came in with a nuclei count in [2] of 182%. The z-score in experiment [3] (setting [10]) was 1; in [3] (setting [11]), -1.7; in experiment [3] (setting [12]), 0.0451. Moreover, in experiment [5], the fluorescence slope was -0.471 (inactive). Further, the NADPH fluorescence slope in experiment [6] is -0.000183 (inactive). Also, in experiment [7], the slope was 0.0077 (inactive). Also, the outcome in experiment [8] was inactive.
In the case of `CCCCCNC(=O)c1c(N)n(/N=C/c2ccco2)c2nc3ccccc3nc12`, the cell count in [1] stood at 351. The inhibition in experiment [1] is -5.8% (inactive); in experiment [2], -71.9% (inactive); in [4] it was 17.4% (inactive); in [9], 14.7% (inactive). For the same molecule, the nuclei count in [2] is 147%. In addition, the z-score in [3] (setting [10]) was 1.49; in experiment [3] (setting [11]), -0.91; in [3] (setting [12]), -0.977. In addition, the fluorescence slope in [5] was -0.416 (inactive). Also, in [6], the NADPH fluorescence slope was -0.000149 (inactive). In addition, the slope in experiment [7] is 0.00624 (inactive). In addition, the molecule was called inactive in experiment [8].
Regarding `CCOC(=O)CCc1c(C)c(C#N)c2nc3ccccc3n2c1-n1ccnc1C`, the cell count in experiment [1] was determined as 583. Further, the inhibition is -0.8% (inactive) in [1], -125% (inactive) in experiment [2], 7.93% (inactive) in experiment [4] and 21.4% (inactive) in experiment [9]. The nuclei count in [2] turned out to be 138%. In addition, the z-score in experiment [3] (setting [10]) was -0.341; in experiment [3] (setting [11]) it was 0.0322; in experiment [3] (setting [12]), -0.112. Further, the fluorescence slope in experiment [5] was -0.457 (inactive). Also, in experiment [6], the NADPH fluorescence slope was -3.9e-05 (inactive). Also, the slope in experiment [7] is 0.00607 (inactive). Besides, the call in experiment [8] was inactive.
For `N/C(=N\c1nc2ccccc2o1)NC(=O)c1ccccc1NC(=O)c1ccccc1`, the cell count in experiment [1] came out at 614. Also, the inhibition in [1] is 5.2% (inactive); in experiment [2], -20.4% (inactive); in experiment [4], 2.46% (inactive); in experiment [9], 9.27% (inactive). For the same molecule, the nuclei count in experiment [2] worked out at 160%. For the same molecule, the z-score in experiment [3] (setting [10]) is 1.3; in experiment [3] (setting [11]), -0.342; in [3] (setting [12]) it was -0.375. Besides, the fluorescence slope in experiment [5] was -0.361 (inactive). For the same molecule, the NADPH fluorescence slope in experiment [6] was -2e-05 (inactive). Also, in experiment [7], the slope was 0.0114 (inactive). The outcome in [8] was inactive.
Regarding `COc1ccc(Nc2oc(-c3cccs3)nc2C#N)cc1`, in experiment [1], the cell count came to 383. Besides, the inhibition in experiment [1] was 2.9% (inactive); in experiment [2], -134% (inactive); in experiment [4], 15% (inactive); in [9], 16% (inactive). Further, in experiment [2], the nuclei count was 142%. In addition, the z-score is 1.97 in experiment [3] (setting [10]), -0.949 in [3] (setting [11]) and -1.32 in experiment [3] (setting [12]). For the same molecule, in experiment [5], the fluorescence slope was -0.352 (inactive). Moreover, the NADPH fluorescence slope in [6] was -1.7e-05 (inactive). The slope in experiment [7] is 0.00524 (inactive). Further, in [8], the outcome was inactive.
